Each molecule was assayed on Mycobacterium tuberculosis (assay: Uncompetitive inhibition of Mycobacterium tuberculosis IMPDH deltaCBS mutant expressed in Escherichia coli BL21(DE3) in presence of IMP and NAD+).
Outline: (§1)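 Enzyme was Mth IMPDH ΔCBS expressed in E. coli BL21(DE3) at 18°C with 500 µM IPTG, then Ni-IMAC purified, TEV-cleaved and run on gel filtration; assay buffer and 37°C conditions as in the activity assay. […] Initial rates were fit to uncompetitive or mixed inhibition equations, and the pattern was read from Lineweaver-Burk plots.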

| SMILES | alphaKi [µM] |
| --- | --- |
| COc1c(C)c2c(c(O)c1C/C=C(\C)Cn1cc(COC[C@H]3O[C@@H](n4cnc5c(N)ncnc54)[C@H](O)[C@@H]3O)nn1)C(=O)OC2 | 1 |
| C=C(C)c1cccc(C(C)(C)NC(=O)Nc2ccc(Cl)c(C(=O)N(C)C)c2)c1 | 0.009 |

What follows are molecules tested on Mycobacterium tuberculosis (assay: Inhibition of Mycobacterium tuberculosis IMPDH deltaCBS mutant assessed as reduction in NADH production at 1 mM using IMP as substrate preincubated for 5 mins followed by substrate addition measured for 32 mins in presence of NAD+).

| SMILES | inhibition [%] |
| --- | --- |
| Nc1n[nH]c(-c2ccccc2)c1Br | 53 |
| Cc1ccc(-c2nc(C(=O)O)cs2)cc1 | 88 |
| Oc1ccc2ccccc2c1 | 57 |
| COc1ccc2ccc(O)cc2c1 | 66 |
| N#Cc1c[nH]c2ccccc12 | 51 |
| CC(=O)Nc1cc(C)ccc1O | 79 |
| Nc1[nH]ncc1-c1cccc(Br)c1 | 50 |
| Clc1ccc(-c2cnc[nH]2)cc1 | 59 |
| Oc1cccc2ccccc12 | 68 |
| Brc1ccc(-c2c[nH]cn2)cc1 | 65 |
| O=C(O)c1cc2sccc2s1 | 86 |
| CC1(C)Cc2cccc(CO)c2O1 | 99 |
| O=C(O)c1ccccc1-n1cccc1 | 72 |
| Nc1ccc(-n2ccnc2)cc1 | 64 |
| Oc1ccc2ccc(O)cc2c1 | 77 |
| OCc1ccc2sccc2c1 | 53 |
| O=C(O)c1cc2cccc(O)c2cc1O | 98 |

The molecules below were run on Mycobacterium tuberculosis (assay: Uncompetitive inhibition of Mycobacterium tuberculosis IMPDH deltaCBS mutant).
Outline: as §1

| SMILES | alphaKi [µM] |
| --- | --- |
| O=C(C1CCCCC1)N1CCN(S(=O)(=O)c2ccc3cnccc3c2)CC1 | 0.12 |
| Cc1n[nH]c(C)c1S(=O)(=O)Nc1ccc2c[nH]nc2c1 | 0.22 |

Each molecule was assayed on Mycobacterium tuberculosis (assay: Inhibition of Mycobacterium tuberculosis IMPDH deltaCBS mutant assessed as reduction in NADH production using IMP as substrate at 10 uM preincubated for 5 mins followed by substrate addition measured for 32 mins in presence of NAD+).

| SMILES | inhibition [%] |
| --- | --- |
| CC(Oc1ccc(-c2cn(C)cn2)cc1)C(=O)Nc1ccccc1 (stereo unspecified) | 4 |
| CC(Oc1ccc(-c2cn(C)cn2)cc1)C(=O)Nc1ccc(I)cc1 (stereo unspecified) | 97 |
| CC(Oc1ccc(-c2cn(C)cn2)cc1)C(=O)Nc1nc(-c2ccc(I)cc2)c[nH]1 (stereo unspecified) | 96 |
| CC(Oc1ccc(-c2cn(C)cn2)cc1)C(=O)Nc1nc(-c2ccc(Br)cc2)c[nH]1 (stereo unspecified) | 99 |
| COc1ccc(OC(C)C(=O)Nc2ccc(I)cc2)cc1 (stereo unspecified) | 92 |
| CC(Oc1ccc(-c2cn(C)cn2)cc1)C(=O)Nc1nc(-c2ccc(N3CCOCC3)cc2)c[nH]1 (stereo unspecified) | 94 |
| CC(Oc1ccc(-c2cn(C)cn2)cc1)C(=O)Nc1nc(-c2ccc(Br)cc2)co1 (stereo unspecified) | 83 |
| C[C@H](Oc1ccc(-c2cn(C)cn2)cc1)C(=O)Nc1nc(-c2ccc(Br)cc2)c[nH]1 | 99 |
| CC(Oc1ccc(-c2cn(C)cn2)cc1)C(=O)Nc1nc(-c2ccccc2)c[nH]1 (stereo unspecified) | 77 |
| COc1ccc(-c2c[nH]c(NC(=O)C(C)Oc3ccc(-c4cn(C)cn4)cc3)n2)cc1 (stereo unspecified) | 95 |

These molecules were tested on Mycobacterium tuberculosis (assay: (§2) Uncompetitive inhibition of Mycobacterium tuberculosis IMPDH deltaCBS mutant assessed as reduction in NADH production preincubated for 5 mins followed by substrate IMP addition at increasing concentration measured for 32 mins in presence of constant concentration of NAD+ by Lineweaver-Burk plot analysis).

| SMILES | alphaKi [µM] |
| --- | --- |
| COc1ccc(OC(C)C(=O)Nc2ccc(I)cc2)cc1 (stereo unspecified) | 0.86 |

What follows are molecules tested on Mycobacterium tuberculosis (assay: Inhibition of Mycobacterium tuberculosis IMPDH deltaCBS mutant assessed as reduction in NADH production using IMP as substrate at 100 uM preincubated for 5 mins followed by substrate addition measured for 32 mins in presence of NAD+).

| SMILES | inhibition [%] |
| --- | --- |
| O=C(CSc1nc(-c2ccccc2)c[nH]1)Nc1ccc(I)cc1 | 46 |
| O=C(NCc1ncc(-c2ccc(Br)cc2)[nH]1)Nc1ccc(-c2c[nH]cn2)cc1 | 56 |
| O=C(O)CSc1nc(-c2ccc(Br)cc2)c[nH]1 | < 5 |
| O=C(CSc1nc(-c2ccccc2)c[nH]1)Nc1ccc(-c2c[nH]cn2)cc1 | 24 |
| O=C(O)CSc1nc(-c2ccccc2)c[nH]1 | < 5 |
| O=C(CSc1nc(-c2ccc(Br)cc2)c[nH]1)Nc1ccc2occc2c1 | 31 |
| O=C(CSc1ncc(-c2ccccc2)[nH]1)Nc1ccccc1 | < 5 |
| Brc1ccc(-c2c[nH]cn2)cc1 | < 5 |
| O=C(CSc1nc(-c2ccc(Br)cc2)c[nH]1)Nc1ccccc1 | 13 |
| O=C(CSc1nc(-c2ccccc2)c[nH]1)Nc1ccc2occc2c1 | 36 |
| CC(C)NC(=O)CSc1nc(-c2ccccc2)c[nH]1 | < 5 |
| O=C(CSc1nc(-c2ccc(Br)cc2)c[nH]1)Nc1ccc(-c2c[nH]cn2)cc1 | 20 |
| O=C(CSc1nc(-c2ccc(Br)cc2)c[nH]1)Nc1ccc(I)cc1 | 30 |

Each molecule was assayed on Mycobacterium tuberculosis (assay: as §2, with “Mixed-type” for “Uncompetitive”).

| SMILES | alphaKi [µM] |
| --- | --- |
| Cc1ccc(-c2nc(C(=O)O)cs2)cc1 | 398 |

Source: ChEMBL document CHEMBL4219150, “Fragment-Based Approach to Targeting Inosine-5'-monophosphate Dehydrogenase (IMPDH) from Mycobacterium tuberculosis” (J Med Chem, 2018)
